Experiments:
Rattus norvegicus = species: Rattus norvegicus; assay: Inhibition of [3H]DA dopamine (DA) reuptake activity; type: functional
[1] = biological target: Norepinephrine transporter (Rattus norvegicus, UniProt Q9WTR4); assay: Inhibition of binding of [3H]nisoxetine to (NET) norepinephrine transporter in rat striatum; type: tissue-based
How it was run: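 Radioligand displacement of [3H]nisoxetine labelling NET; other binding conditions are referred to earlier work. Values are means ± SEM of three independent experiments, each assayed in triplicate.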

[2] = biological target: Sodium-dependent dopamine transporter (Rattus norvegicus, UniProt P23977); assay: Inhibition of binding of [3H]WIN-35 428 to (DAT) dopamine transporter in rat striatum; type: tissue-based
[3] = biological target: Sodium-dependent serotonin transporter (Rattus norvegicus, UniProt P31652); assay: Inhibition of binding of [3H]citalopram to (SERT) serotonin transporter in rat striatum; type: tissue-based
Chain of Sodium-dependent serotonin transporter (P31652 whole entry): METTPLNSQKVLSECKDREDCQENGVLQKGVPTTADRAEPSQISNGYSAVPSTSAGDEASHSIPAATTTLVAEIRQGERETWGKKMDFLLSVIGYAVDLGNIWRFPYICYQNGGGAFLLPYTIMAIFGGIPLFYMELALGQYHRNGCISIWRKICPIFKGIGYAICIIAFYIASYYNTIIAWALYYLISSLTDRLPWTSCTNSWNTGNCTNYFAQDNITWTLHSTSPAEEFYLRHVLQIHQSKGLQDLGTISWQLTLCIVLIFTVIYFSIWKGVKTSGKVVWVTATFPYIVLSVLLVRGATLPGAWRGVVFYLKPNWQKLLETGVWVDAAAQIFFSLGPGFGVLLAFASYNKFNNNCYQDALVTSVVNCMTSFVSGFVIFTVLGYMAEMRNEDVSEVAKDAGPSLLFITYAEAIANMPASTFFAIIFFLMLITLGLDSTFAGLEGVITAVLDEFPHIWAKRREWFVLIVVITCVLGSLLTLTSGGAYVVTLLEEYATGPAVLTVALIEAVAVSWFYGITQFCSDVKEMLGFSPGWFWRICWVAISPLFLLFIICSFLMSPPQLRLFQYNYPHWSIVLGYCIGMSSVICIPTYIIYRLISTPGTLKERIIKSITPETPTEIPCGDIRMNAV

Chain of Sodium-dependent dopamine transporter (P23977 whole entry): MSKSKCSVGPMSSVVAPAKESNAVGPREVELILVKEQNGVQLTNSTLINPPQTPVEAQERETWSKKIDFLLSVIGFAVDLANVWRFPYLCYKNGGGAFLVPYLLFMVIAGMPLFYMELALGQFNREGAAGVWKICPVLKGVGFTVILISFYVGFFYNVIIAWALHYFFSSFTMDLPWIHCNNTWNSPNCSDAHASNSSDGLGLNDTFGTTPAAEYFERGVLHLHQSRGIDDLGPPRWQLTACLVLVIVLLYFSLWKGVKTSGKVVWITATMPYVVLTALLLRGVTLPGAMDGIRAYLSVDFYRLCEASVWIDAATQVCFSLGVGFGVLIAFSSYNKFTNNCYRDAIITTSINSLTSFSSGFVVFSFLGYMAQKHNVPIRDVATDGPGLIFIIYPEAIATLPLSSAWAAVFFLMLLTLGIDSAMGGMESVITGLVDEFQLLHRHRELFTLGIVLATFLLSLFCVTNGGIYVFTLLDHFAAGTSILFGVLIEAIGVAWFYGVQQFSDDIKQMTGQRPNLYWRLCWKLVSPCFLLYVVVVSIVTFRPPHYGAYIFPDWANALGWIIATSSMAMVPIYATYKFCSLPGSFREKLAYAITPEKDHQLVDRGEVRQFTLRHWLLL
Chain of Norepinephrine transporter (Q9WTR4 whole entry): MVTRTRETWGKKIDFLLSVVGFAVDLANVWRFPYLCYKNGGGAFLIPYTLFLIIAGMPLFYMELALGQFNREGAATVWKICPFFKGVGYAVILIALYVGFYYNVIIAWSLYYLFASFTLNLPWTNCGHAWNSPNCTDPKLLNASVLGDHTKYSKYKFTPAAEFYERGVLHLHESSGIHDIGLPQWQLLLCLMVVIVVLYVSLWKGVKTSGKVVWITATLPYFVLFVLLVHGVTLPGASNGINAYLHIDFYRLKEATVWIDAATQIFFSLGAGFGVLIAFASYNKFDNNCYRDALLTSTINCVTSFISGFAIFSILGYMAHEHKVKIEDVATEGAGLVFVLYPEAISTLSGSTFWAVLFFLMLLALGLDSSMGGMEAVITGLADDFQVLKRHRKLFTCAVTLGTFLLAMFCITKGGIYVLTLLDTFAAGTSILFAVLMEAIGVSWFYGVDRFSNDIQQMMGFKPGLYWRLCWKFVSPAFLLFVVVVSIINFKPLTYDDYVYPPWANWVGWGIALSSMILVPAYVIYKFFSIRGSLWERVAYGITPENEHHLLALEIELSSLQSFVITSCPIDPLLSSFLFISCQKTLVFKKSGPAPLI

| SMILES | IC50 (Rattus norvegicus) [nM] | IC50 [1] [nM] | IC50 [2] [nM] | IC50 [3] [nM] |
| --- | --- | --- | --- | --- |
| Fc1ccc(CNC2CCC(C(c3ccccc3)c3ccccc3)NC2)cc1 (configuration not stated) | 45.7 | 1020 | 32.5 | 2220 |
| O=[N+]([O-])c1ccc(CNC2CCC(C(c3ccccc3)c3ccccc3)OC2)cc1 (racemic) | 102 | – | 38.3 | – |
| COc1ccc(CNC2CCC(C(c3ccccc3)c3ccccc3)OC2)cc1 (racemic) | 59.5 | – | 84 | – |
| N#Cc1ccc(CNC2CCC(C(c3ccccc3)c3ccccc3)OC2)cc1 (racemic) | – | 1580 | – | 863 |
| Fc1ccc(CNC2CCC(C(c3ccccc3)c3ccccc3)OC2)cc1 (racemic) | 156 | 232 | 163 | 1860 |
| Fc1ccc(CNC2CCC(C(c3ccccc3)c3ccccc3)OC2)cc1 (single isomer, unassigned) | – | 12700 | 313 | 8410 |

Source: ChEMBL document CHEMBL1144974, “Design, synthesis, and activity of novel cis- and trans-3,6-disubstituted pyran biomimetics of 3,6-disubstituted piperidine as potential ligands for the dopamine transporter” (Bioorg Med Chem Lett, 2003)
